The text below walks through data of article PMC5889851 (ACS chemical biology, 2018).

Data set [1] deals with HEK293 cells overexpressing SIRT2. Put plainly: Cellular NAD+ measurement. Type of data set: cell-based, human. Particulars: 40 nM, 6 h, vs control cells. The procedure, abridged: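 SIRT2-overexpressing HEK293 cells got 0 or 40 nM NAMPT inhibitor for 6 h, then were harvested, rinsed and resuspended in fresh medium. Pellets were extracted with ice-cold 7% perchloric acid through three vortex (30 s) and ice sonication (5 min) cycles. Extracts were centrifuged 3 min at RT, and supernatant was neutralised to pH 7 with NaOH and phosphate buffer. NAD⁺ was quantified by cycling assay.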

The target in data set [2] is T1, SIRT2 in SIRT2 overexpressing HEK293 cells (Homo sapiens, UniProt Q8IXJ6).
T1 sequence (Q8IXJ6 1-389): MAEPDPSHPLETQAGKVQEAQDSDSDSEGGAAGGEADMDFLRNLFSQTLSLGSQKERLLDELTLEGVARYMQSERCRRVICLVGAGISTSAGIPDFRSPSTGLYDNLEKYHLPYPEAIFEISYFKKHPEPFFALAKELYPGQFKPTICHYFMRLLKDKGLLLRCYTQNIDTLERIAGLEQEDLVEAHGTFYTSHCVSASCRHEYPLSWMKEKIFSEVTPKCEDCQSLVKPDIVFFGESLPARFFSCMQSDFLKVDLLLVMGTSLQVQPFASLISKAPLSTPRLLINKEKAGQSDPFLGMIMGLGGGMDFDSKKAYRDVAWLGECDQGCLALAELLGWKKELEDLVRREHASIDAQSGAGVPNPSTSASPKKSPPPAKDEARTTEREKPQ
Description: In situ labeling of SIRT2 with activity-based probe. It counts as cell-based. Particulars: cells treated with FK866 6 h, then 10 μM probe 1; compared to control cells. An outline of the steps: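 SIRT2-overexpressing HEK293 cells were treated with or without NAMPT inhibitor for 6 h, rinsed three times, and given fresh medium with 10 μM probe. Live cells were irradiated at 365 nm on ice for 1 h, then harvested and lysed. Lysate was click-conjugated to azide-fluor 545, resolved by SDS-PAGE and scanned for fluorescence. SIRT2 protein level was checked by Western blot.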

The next data set concerns HEK293 cells. Put plainly: Viability testing using trypan blue. It counts as cell-based, human. As to conditions: 40 nM, 6 h. The procedure, abridged: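 HEK293 cells received 0 or 40 nM NAMPT inhibitor for 6 h, then were harvested, rinsed and resuspended in fresh medium. An aliquot of the suspension was scored for viability by trypan blue exclusion.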

On to `O=C(/C=C/c1cccnc1)NCCCCC1CCN(C(=O)c2ccccc2)CC1` [FK866], for which the “NAD+ depletion” value in data set [1] was 60%. Further, the “in situ labeling intensity of SIRT2 by probe 1” value in data set [2] is “decreased labeling intensity”. Besides, in the data set on HEK293 cells, the loss of viability result was “negligible loss of viability”.
